Measurements: ChEMBL document CHEMBL1629705, “PSI-7851, a pronucleotide of beta-D-2'-deoxy-2'-fluoro-2'-C-methyluridine monophosphate, is a potent and pan-genotype inhibitor of hepatitis C virus replication” (Antimicrob Agents Chemother, 2010)
Activity calls are given as the source filed them. The calls are words filed in the database; no cut-off is given here.

Key:
Hepatitis C virus [1] = experiment: Antiviral activity against Hepatitis C virus harboring NS5B polymerase S96T/N142T mutant gene infected in human […] cells by luciferase-based replicon assay; format: functional, Hepacivirus hominis
Outline: (§1)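 ET-lunet cells with the ET genotype 1b replicon, wild-type or S96T/N142T (ET replicon with these mutations electroporated into Lunet cells, selected in 0.2 mg/ml G418). 3,000 cells/well, 4 days with serially diluted compound. Firefly luciferase luminescence read-out; EC90 from dose–response.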

Hepatitis C virus [2] = experiment: Antiviral activity against Hepatitis C virus harboring wild-type NS5B infected in human HuH7 cells by luciferase-based replicon assay; format: functional, Hepacivirus hominis; details: Huh-7
Hepatitis C virus [3] = experiment: Antiviral activity against Hepatitis C virus harboring NS5B polymerase S282T mutant gene infected in human HuH7 cells by luciferase-based replicon assay; format: functional, Hepacivirus hominis; details: Huh-7
Hepatitis C virus [4] = experiment: Selectivity ratio of EC90 for Hepatitis C virus harboring NS5B polymerase S282T mutant gene to EC90 for Hepatitis C virus harboring wild-type NS5B polymerase; format: functional, Hepacivirus hominis
Outline: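 Clone A genotype 1b (Con1) replicon cells, wild-type or S282T mutant (selected with 2′-C-methyladenosine). 1,500 cells/well, 4 days with serially diluted compound. HCV RNA by real-time RT-PCR; EC90 from dose–response.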

Hepatitis C virus [5] = experiment: Antiviral activity against Hepatitis C virus harboring wild-type NS5B infected in human lunet cells by luciferase-based replicon assay; format: functional, Hepacivirus hominis; outline: as §1
Hepatitis C virus [6] = experiment: Antiviral activity against Hepatitis C virus harboring NS5B polymerase S96T mutant gene infected in human lunet cells by luciferase-based replicon assay; format: functional, Hepacivirus hominis; outline: as §1
Hepatitis C virus [7] = experiment: Selectivity ratio of EC90 for Hepatitis C virus harboring NS5B polymerase S96T mutant gene to EC90 for HCV harboring wild type NS5B polymerase; format: functional, Hepacivirus hominis
Hepatitis C virus [8] = experiment: Antiviral activity against Hepatitis C virus Con1 infected in human lunet cells assessed as inhibition of viral RNA replication after 4 days by luciferase reporter gene assay; format: functional, organism-based, Hepacivirus hominis; details: 96 h
Outline: (§2)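 Genotype 1b Con1 subgenomic replicon cells (ET-lunet, 3,000 cells/well, firefly luciferase ET replicon; clone A, 1,500 cells/well) incubated 4 days with serially diluted compound. Replication read by luciferase luminescence and/or real-time RT-PCR.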

Hepatitis C virus [9] = experiment: Antiviral activity against Hepatitis C virus isolate Con1 infected in human HuH-7 cells assessed as inhibition of viral RNA replication after 4 days by luciferase reporter gene assay; format: functional, Hepacivirus hominis; details: Con1, Huh-7, 96 h; outline: as §2
[10] = molecular target: T1, DNA-directed RNA polymerase II subunit RPB1 (Homo sapiens, UniProt P24928); experiment: Inhibition of human RNA polymerase 2 assessed as synthesis of RNA products at 500 uM
Outline: (§3)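 In vitro transcription by HeLa nuclear extract from CMV immediate-early promoter DNA. Mix: 400 μM ATP, CTP and UTP, 16 μM GTP, [α-32P]GTP, 3 mM MgCl2, in 20 mM HEPES pH 7.9 buffer with KCl, EDTA, DTT and glycerol. Inhibitor up to 1 mM. 30°C for 60 min. RNA purified, run on 6% sequencing gel and quantified by phosphorimager.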

[11] = molecular target: T1, DNA-directed RNA polymerase II subunit RPB1; experiment: Inhibition of human RNA polymerase 2 assessed as synthesis of RNA products at 1 uM; outline: as §3
[12] = molecular target: T1, DNA-directed RNA polymerase II subunit RPB1; experiment: Inhibition of human RNA polymerase 2; outline: as §3
Hepatitis C virus [13] = experiment: Antiviral activity against Hepatitis C virus; format: functional, organism-based, Hepacivirus hominis
Hepatitis C virus [14] = experiment: Antiviral activity against Hepatitis C virus assessed as log reduction in viral RNA at 0.1 uM after 3 weeks; format: functional, Hepacivirus hominis
Outline: (§4)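 ET-lunet replicon cells seeded at 1 × 10^5/well without G418, treated at 0.1, 1 or 2 μM (final DMSO 0.5%). Passaged 1:3–1:4 every 3–4 days for 3 weeks with fresh compound. Then compound withdrawn and cells grown 3 more weeks in 0.25 mg/ml G418. HCV RNA by RT-PCR (ΔΔCt vs rRNA and DMSO controls, log change). Colonies fixed in formaldehyde and stained with crystal violet at 6 weeks.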

Hepatitis C virus [15] = experiment: Antiviral activity against Hepatitis C virus assessed as inhibition of viral rebound at 1 uM after 3 weeks in presence of G418; format: functional, organism-based; details: Hepacivirus hominis
Outline: (§5)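 ET-lunet replicon cells, 1 × 10^5/well, no G418, with compound at 0.1, 1 or 2 μM (final DMSO 0.5%). Passaged 1:3 or 1:4 every 3–4 days for 3 weeks with fresh compound, then 3 more weeks with 0.25 mg/ml G418 and no inhibitor. HCV RNA by RT-PCR normalized to rRNA (ΔΔCt vs DMSO) at each passage. Crystal violet colony staining at 6 weeks.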

Hepatitis C virus [16] = experiment: Antiviral activity against Hepatitis C virus assessed as inhibition of viral rebound at 2 uM after 3 weeks in presence of G418; format: functional, organism-based; details: Hepacivirus hominis; outline: as §5
Hepatitis C virus [17] = experiment: Antiviral activity against Hepatitis C virus assessed as inhibition of viral rebound at 0.1 uM after 3 weeks in presence of G418; format: functional, organism-based; details: Hepacivirus hominis; outline: as §4
Hepatitis C virus [18] = experiment: Antiviral activity against Hepatitis C virus assessed as clearance of HCV from replicon cells at 1 uM; format: functional, organism-based; details: Hepacivirus hominis; outline: as §5
Hepatitis C virus [19] = experiment: Antiviral activity against Hepatitis C virus assessed as clearance of HCV from replicon cells at 2 uM; format: functional, organism-based; details: Hepacivirus hominis; outline: as §5
DNA polymerase beta = DNA polymerase beta (Homo sapiens, UniProt P06746); experiment: Inhibition of human DNA polymerase beta assessed as incorporation of [alpha-32P]dCTP up to 1mM preincubated for 30 mins by whatman DE81 paper binding assay
Outline: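 Human DNA polymerase β at 18 μg/ml final, in 50 mM Tris pH 7.5, 50 mM NaCl, 5 mM MgCl2, activated calf thymus DNA and 20 μM each dNTP with [α-32P]dCTP. Triphosphate up to 1 mM. 37°C, stopped at 30 min with EDTA. Products quantified by DE81 paper binding; IC50 by nonlinear fit.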

[20] = molecular target: T2, DNA polymerase subunit gamma-1 (Homo sapiens, UniProt P54098); experiment: Inhibition of human DNA polymerase gamma assessed as incorporation of [alpha-32P]dCTP up to 1mM preincubated for 30 mins by whatman DE81 paper binding assay
T2 sequence (P54098 whole entry): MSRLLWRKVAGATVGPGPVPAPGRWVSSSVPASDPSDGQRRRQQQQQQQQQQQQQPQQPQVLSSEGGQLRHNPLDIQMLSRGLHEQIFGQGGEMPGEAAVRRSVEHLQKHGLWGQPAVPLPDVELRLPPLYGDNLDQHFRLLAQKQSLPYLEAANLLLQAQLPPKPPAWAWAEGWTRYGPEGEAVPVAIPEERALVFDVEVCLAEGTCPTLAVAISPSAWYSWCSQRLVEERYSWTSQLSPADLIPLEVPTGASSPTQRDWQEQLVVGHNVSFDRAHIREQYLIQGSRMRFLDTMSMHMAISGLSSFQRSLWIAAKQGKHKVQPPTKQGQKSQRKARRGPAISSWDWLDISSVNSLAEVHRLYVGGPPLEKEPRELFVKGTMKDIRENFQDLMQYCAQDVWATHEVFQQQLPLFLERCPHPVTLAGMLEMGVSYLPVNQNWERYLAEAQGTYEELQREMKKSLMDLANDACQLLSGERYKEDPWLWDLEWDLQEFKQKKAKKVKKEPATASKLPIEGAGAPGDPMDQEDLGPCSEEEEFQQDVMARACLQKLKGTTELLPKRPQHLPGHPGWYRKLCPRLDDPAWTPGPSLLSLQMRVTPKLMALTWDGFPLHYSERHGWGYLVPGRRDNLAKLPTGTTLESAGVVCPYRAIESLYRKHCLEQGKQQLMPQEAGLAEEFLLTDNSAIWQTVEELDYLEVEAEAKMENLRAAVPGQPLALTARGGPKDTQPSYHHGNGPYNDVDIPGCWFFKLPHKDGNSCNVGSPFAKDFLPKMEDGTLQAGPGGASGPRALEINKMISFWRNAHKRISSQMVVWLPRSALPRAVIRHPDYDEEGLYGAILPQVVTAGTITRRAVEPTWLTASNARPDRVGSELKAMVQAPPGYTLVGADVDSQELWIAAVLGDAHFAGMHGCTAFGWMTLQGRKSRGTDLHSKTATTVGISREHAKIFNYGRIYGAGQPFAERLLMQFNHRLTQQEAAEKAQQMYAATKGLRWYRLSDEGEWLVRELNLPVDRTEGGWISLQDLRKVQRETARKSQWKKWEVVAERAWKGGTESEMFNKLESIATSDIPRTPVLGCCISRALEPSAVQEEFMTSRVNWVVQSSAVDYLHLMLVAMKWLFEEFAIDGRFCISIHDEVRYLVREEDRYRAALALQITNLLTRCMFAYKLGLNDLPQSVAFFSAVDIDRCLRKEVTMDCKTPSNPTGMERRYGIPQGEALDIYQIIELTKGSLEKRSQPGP
Outline: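 Human DNA polymerase α (20 μg/ml) or γ (50 μg/ml) in 50 mM Tris pH 7.5, 50 mM NaCl, activated calf thymus DNA, 20 μM each dNTP, [α-32P]dCTP, 5 mM MgCl2. Nucleotide inhibitor up to 1 mM. 37°C, quenched with EDTA at 30 min. Product measured by DE81 paper binding; IC50 by nonlinear fit.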

For `[N-]=[N+]=N[C@]1(CO)O[C@@H](n2ccc(N)nc2=O)[C@H](O)[C@@H]1O` [4'-AZIDOCYTIDINE], the EC90 (Hepatitis C virus [1]) was 80.1 µM, the EC90 (Hepatitis C virus [2]) was 18.6 µM and the EC90 (Hepatitis C virus [3]) was 24.9 µM. It also gave a Selectivity ratio (Hepatitis C virus [4]) of 1.3, an EC90 (Hepatitis C virus [5]) of 17 µM and an EC90 (Hepatitis C virus [6]) of 80.1 µM. For the same compound, the Selectivity ratio (Hepatitis C virus [7]) was 4.7.
Work on `C[C@@]1(F)[C@H](O)[C@@H](CO)O[C@H]1n1ccc(N)nc1=O` yielded an EC50 (Hepatitis C virus [8]) of 0.075 µM, an EC90 (Hepatitis C virus [8]) of 0.52 µM and an EC90 (Hepatitis C virus [9]) of 0.45 µM.
In the case of `Nc1ccn([C@@H]2O[C@H](COP(=O)(O)OP(=O)(O)OP(=O)(O)O)C[C@H]2O)c(=O)n1`, the inhibition [10] is reported as 67%, the inhibition [11] is reported as “Active” and the IC50 [12] is reported as > 500 µM.
For `CC(C)CCn1c(=O)c(C2=NS(=O)(=O)c3cc(N(C)S(C)(=O)=O)ccc3N2)c(O)c2cccn21`, the EC50 (Hepatitis C virus [13]) was 0.11 µM, the FC (Hepatitis C virus [14]) was 0.69 and the Activity (Hepatitis C virus [15]) was “inactive”. For the same compound, the Activity (Hepatitis C virus [16]) was “Active”, the Activity (Hepatitis C virus [17]) was “inactive” and the Activity (Hepatitis C virus [18]) was “inactive”. For the same compound, the Activity (Hepatitis C virus [19]) was “inactive”.
In the case of `C[C@@]1(CO)[C@H](O)CC[C@@]2(C)[C@H]1CC[C@H]1C[C@@H]3C[C@@]12CC[C@]3(O)CO` [APHIDICOLIN], the IC50 (DNA polymerase beta) is reported as > 100 µM and the IC50 [20] is reported as > 100 µM.
